A short description of experiment [1]: reduced viability of SK-BR-3 breast cancer cells – cell-based, 24 h, human, pilot screen (AID 572;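 active = viability at or below 10% of carrier control in both of two separate runs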;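 also: compound exposure lasted between 18 and 24 h rather than exactly 24 h; 100% = carrier-treated control wells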). The note with it: SK-BR-3 viability, CellTiter-Glo luminescence, at 10 µM, stronger effect = lower value. (In general: ATP-based viability assays read luminescence as a measure of living cells.)
Experiment [2] in a line: HUVEC growth inhibition – cell-based, human, primary screen (AID 575;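 active = viability at or below 30% in both replicate assays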;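 also: 100% = median of untreated cell wells with 0.1% DMSO on each plate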). As to conditions: HUVEC proliferation, CellTiter-Glo luminescence, 72 h; at 10 µM; stronger effect = lower value. Summed up: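 Material: primary human umbilical vein endothelial cells / Schedule: 72 h exposure, 37 °C, 5% CO2, 30 min RT equilibration / Signal: ATP-based CellTiter-Glo luminescent read / Read-out basis: percent of median DMSO-control luminescence / Control set: 32 DMSO-only cell-control wells (high), 32 MePR drug-control wells (low) per plate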

Experiment [3] can be described thus: H69AR cell proliferation blockers – human, duplicate replicates, primary screen (AID 580).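 Also: 100% = mean luminescence of untreated wells and 0% = no signal.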 As to conditions: H69AR lung tumor cells viability, ATP luminescence, 72 h; at 10 µM; stronger effect = lower value.
Experiment [4] can be described thus: MRP1 drug-resistance reversers in H69AR cells – cell-based, doxorubicin co-treatment, pilot screen (AID 601;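 active = viability loss from added drug above about 55%, and viability with drug at most 40%, in both replicates, limit read from the data, passing the limit was not always enough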). The note with it: CellTiter-Glo, 72 h, at 10 µM; for differential viability (reversal): stronger effect = higher value.
Experiment [5] in a line: yeast transport mutant growth inhibition pilot in 384-well plates, post-Golgi transport modulator project (AID 636; in the data active = inhibition above about 31%). The note with it: absorbance 615 nm, about 18 h, stronger effect = higher value.
The nature of experiment [6]: growth suppression of yeast trafficking mutant, preliminary HTS, modulators of trafficking downstream of Golgi apparatus project, 1536-format plate, OD 615 nm (AID 637; in the data active = inhibition above about 30%). The note with it: yeast transport mutant growth, absorbance 615 nm, 18 h; stronger effect = higher value.
Setting [7] is: H69AR cells + 2 uM doxorubicin, measured here: viability with 2 uM doxorubicin, stronger effect = lower value.
Setting [8] is: H69AR cells, compound alone cytotoxicity.

In PubChem BioAssay one finds viability, differential viability (reversal) and inhibition data, which are given here for 18 molecules.

Usually viability stands for a read-out of living cells in per cent, often relative to untreated cells. In general, inhibition refers to the change of the read-out against control, counted positive when it falls.

The source made the active and inactive calls.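 The calls were made as follows, unless noted: active = viability at or under a set limit in both replicates, limit being median viability minus 3 SD (cut at about 48% in these data, passing the limit was not always enough); inconclusive = at or under the limit in just one replicate; inactive = at or above the limit in both replicates.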

For `N#Cc1c(N2CCOCC2)nc(N2CCCCC2)c2c1CCN(C1CCCCC1)C2`, the viability in experiment [1] is 92% (inactive); in experiment [2], 101% (inactive); in experiment [3] it was 89.2% (inactive); in experiment [4] (setting [7]), 71.6%; in experiment [4] (setting [8]), 89.2%. For the same molecule, the differential viability (reversal) in experiment [4] (H69AR cells + 2 uM doxorubicin) is 17.5% (inactive). Moreover, the figures for the inhibition in experiment [5] and in experiment [6] were -1.22% (inactive) and -1.82% (inactive), respectively.
Take `CCOC(=O)/C=C1\SCC(=O)N1Cc1nnc(-c2ccccc2Br)o1`: the viability was 107% (inactive) in experiment [1]; 97.5% (inactive) in experiment [2]; 91.3% (inactive) in experiment [3]; 88.2% in experiment [4] (setting [7]); 91.3% in experiment [4] (setting [8]). In addition, the differential viability (reversal) in experiment [4] (H69AR cells + 2 uM doxorubicin) is 3.01% (inactive). The inhibition was -7.81% (inactive) in experiment [5] and 1.82% (inactive) in experiment [6].
For the molecule `O=C(O)CC1Sc2nc3ccccc3n2C1=O` (centres undefined), the viability in experiment [1] is 105% (inactive); in experiment [2] it was 111% (inactive); in experiment [3], 102% (inactive); in experiment [4] (setting [7]) it was 95.4%; in experiment [4] (setting [8]), 102%. The differential viability (reversal) in experiment [4] (H69AR cells + 2 uM doxorubicin) was 6.67% (inactive). The inhibition was -6.08% (inactive) in experiment [5] and -5.27% (inactive) in experiment [6].
For the molecule `Cc1noc(C)c1C(=O)N1CCN(C(=O)c2sc3cc(Cl)ccc3c2Cl)CC1`, the viability in experiment [1] was 103% (inactive); in experiment [2] it was 106% (inactive); in experiment [3] it was 89% (inactive); in experiment [4] (setting [7]) it was 80.5%; in experiment [4] (setting [8]), 89%. Also, the differential viability (reversal) in experiment [4] (H69AR cells + 2 uM doxorubicin) is 8.48% (inactive). The values for the inhibition in experiment [5] and in experiment [6] were -5.14% (inactive) and -1.64% (inactive), respectively.
As to `COC(=O)c1c(NC(=O)CCc2ccc(C)o2)sc(C)c1C`, the viability was 112% (inactive) in experiment [1]; 90.5% (inactive) in experiment [2]; 81.7% (inactive) in experiment [3]; 79.9% in experiment [4] (setting [7]); 81.7% in experiment [4] (setting [8]). The differential viability (reversal) in experiment [4] (H69AR cells + 2 uM doxorubicin) was 1.81% (inactive). Moreover, the figures for the inhibition in experiment [5] and in experiment [6] were -2.4% (inactive) and 1.27% (inactive), respectively.
As for `CCCCOc1ccc(C2C3CN(C(=O)OCC)CC=C3C(C#N)=C(N)C2(C#N)C#N)cc1OC` (centres undefined), the viability in experiment [1] was 62% (inactive); in experiment [2] it was 51.2% (inactive); in experiment [3], 60.5% (inactive); in experiment [4] (setting [7]), 55.4%; in experiment [4] (setting [8]), 60.5%. Further, in experiment [4] (H69AR cells + 2 uM doxorubicin), the differential viability (reversal) is 5.07% (inactive). Further, the inhibition in experiment [5] was -5.27% (inactive); in experiment [6], 2.13% (inactive).
As to `COc1cc(C2c3c(oc4c(C)cc(C)cc4c3=O)C(=O)N2Cc2cccnc2)ccc1O` (centres undefined), the viability in experiment [1] is 78% (inactive); in experiment [2], 69.1% (inactive); in experiment [3], 80.2% (inactive); in experiment [4] (setting [7]), 77.6%; in experiment [4] (setting [8]) it was 80.2%. Besides, the differential viability (reversal) in experiment [4] (H69AR cells + 2 uM doxorubicin) is 2.59% (inactive). Also, the values for the inhibition in experiment [5] and in experiment [6] were 0.13% (inactive) and 2.42% (inactive), respectively.
Take `Cc1cc(C)cc(C(=O)N2CCC(C(N)=O)CC2)c1`: the viability in experiment [1] is 91% (inactive); in experiment [2] it was 105% (inactive); in experiment [3], 97.2% (inactive); in experiment [4] (setting [7]) it was 87.5%; in experiment [4] (setting [8]), 97.2%. For the same molecule, in experiment [4] (H69AR cells + 2 uM doxorubicin), the differential viability (reversal) is 9.71% (inactive). In addition, the inhibition in experiment [5] is -8.78% (inactive); in experiment [6] it was 0% (inactive).
On to `CN(C)c1ccc(C2C3=C(CCCC3=O)OC3=C2C(=O)CCC3)cc1`, for which the viability in experiment [1] is 90% (inactive); in experiment [2], 97% (inactive); in experiment [3] it was 92.5% (inactive); in experiment [4] (setting [7]), 89.7%; in experiment [4] (setting [8]), 92.5%. In addition, in experiment [4] (H69AR cells + 2 uM doxorubicin), the differential viability (reversal) is 2.78% (inactive). Also, the inhibition in experiment [5] is -5.73% (inactive); in experiment [6], -2.18% (inactive).
Consider `Cc1ccc(N2CCN(c3ccc(C)cc3)C(CC(=O)O)C2=O)cc1` (centres undefined), for which the viability in experiment [1] was 92% (inactive); in experiment [2], 98.2% (inactive); in experiment [3] it was 97.4% (inactive); in experiment [4] (setting [7]), 93.2%; in experiment [4] (setting [8]), 97.4%. Besides, the differential viability (reversal) in experiment [4] (H69AR cells + 2 uM doxorubicin) was 4.25% (inactive). Further, the inhibition in experiment [5] was -5.89% (inactive); in experiment [6], -3.23% (inactive).
Take `O=S(=O)(c1ccc(Br)s1)N1CCN(c2ccccc2)CC1`: the viability was 90% (inactive) in experiment [1]; 96.9% (inactive) in experiment [2]; 87.6% (inactive) in experiment [3]; 91.7% in experiment [4] (setting [7]); 87.6% in experiment [4] (setting [8]). In addition, the differential viability (reversal) in experiment [4] (H69AR cells + 2 uM doxorubicin) was -4.09% (inactive). The inhibition in experiment [5] was -3.78% (inactive); in experiment [6], -3.27% (inactive).
Take `O=C(O)/C=C/c1ccc(O)c(O)c1`: the viability is 94% (inactive) in experiment [1]; 69% (inactive) in experiment [2]; 97.9% (inactive) in experiment [3]; 92.5% in experiment [4] (setting [7]); 97.9% in experiment [4] (setting [8]). The differential viability (reversal) in experiment [4] (H69AR cells + 2 uM doxorubicin) was 5.39% (inactive). Further, the inhibition in experiment [5] was -0.39% (inactive); in experiment [6] it was 1% (inactive).
Regarding `CC(=O)OCC(=O)[C@@]12OC(C)(C)O[C@@H]1C[C@H]1[C@@H]3C[C@H](F)C4=CC(=O)C=C[C@]4(C)[C@@]3(F)[C@@H](O)C[C@@]12C`, the viability was 104% (inactive) in experiment [1]; 62.1% (inactive) in experiment [2]; 106% (inactive) in experiment [3]; 104% in experiment [4] (setting [7]); 106% in experiment [4] (setting [8]). Moreover, the differential viability (reversal) in experiment [4] (H69AR cells + 2 uM doxorubicin) was 2.31% (inactive). For the same molecule, the inhibition was 0.65% (inactive) in experiment [5] and -1.83% (inactive) in experiment [6].
Take `CN(CC(=O)Nc1ccc(F)c(Cl)c1)S(=O)(=O)c1cccc2nsnc12`: the viability is 99% (inactive) in experiment [1]; 74.3% (inactive) in experiment [2]; 90.1% (inactive) in experiment [3]; 81.8% in experiment [4] (setting [7]); 90.1% in experiment [4] (setting [8]). In addition, the differential viability (reversal) in experiment [4] (H69AR cells + 2 uM doxorubicin) is 8.32% (inactive). The inhibition was -2.3% (inactive) in experiment [5] and -1.09% (inactive) in experiment [6].
For `CC1(C)CC(=O)CC(=Nc2ccc(C(=O)O)cc2)C1`, the viability is 92% (inactive) in experiment [1]; 97.3% (inactive) in experiment [2]; 87.7% (inactive) in experiment [3]; 92.1% in experiment [4] (setting [7]); 87.7% in experiment [4] (setting [8]). The differential viability (reversal) in experiment [4] (H69AR cells + 2 uM doxorubicin) was -4.41% (inactive). For the same molecule, the results for the inhibition in experiment [5] and in experiment [6] were -3.64% (inactive) and -0.16% (inactive), respectively.
For the molecule `CCCS(=O)(=O)N1CCCC(C(=O)NC2CCCC(C)C2C)C1` (centres undefined), the viability in experiment [1] is 101% (inactive); in experiment [2], 113% (inactive); in experiment [3], 94.8% (inactive); in experiment [4] (setting [7]), 85.8%; in experiment [4] (setting [8]) it was 94.8%. For the same molecule, in experiment [4] (H69AR cells + 2 uM doxorubicin), the differential viability (reversal) was 8.93% (inactive). The inhibition was -2.73% (inactive) in experiment [5] and -3.28% (inactive) in experiment [6].
Regarding `Cc1cc(NC(=O)c2cnn3c(C(F)F)cc(C4CC4)nc23)no1`, the viability in experiment [1] is 131% (inactive); in experiment [2], 79.6% (inactive); in experiment [3], 82.4% (inactive); in experiment [4] (setting [7]) it was 95.1%; in experiment [4] (setting [8]), 82.4%. In experiment [4] (H69AR cells + 2 uM doxorubicin), the differential viability (reversal) was -12.8% (inactive). Besides, the inhibition in experiment [5] is -1.43% (inactive); in experiment [6] it was 3.11% (inactive).
As for `CCCCn1cnc2c(c1=O)c1nc3ccccc3nc1n2Cc1ccc2c(c1)OCO2`, the viability in experiment [1] was 85% (inactive); in experiment [2], 85.9% (inactive); in experiment [3], 68.9% (inactive); in experiment [4] (setting [7]) it was 74.3%; in experiment [4] (setting [8]) it was 68.9%. For the same molecule, the differential viability (reversal) in experiment [4] (H69AR cells + 2 uM doxorubicin) was -5.45% (inactive). In addition, the inhibition is -5.14% (inactive) in experiment [5] and -1.82% (inactive) in experiment [6].
